The species entered for assay [1] is Homo sapiens. The experiment in a line: Bronchorelaxing effect in leukotriene D4-contracted human lung small airways model assessed as remaining contraction at 10 uM relative to control. Format: functional. Summed up:
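Human small airways (0.5–1.5 mm diameter) from lobectomy tissue, stretched to 1.2 mN and accepted when two control LTD4 contractions differed by under 10%. Test substance at 10 µM was present for one whole cycle: 1 h LTD4-free PSS, then 30 min with 10 nM LTD4. The contraction was compared with the preceding one and given as % remaining, mean ± SEM. Paired preparations per chamber were averaged.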

Assay [2] is filed under the species Homo sapiens. Put plainly: Bronchorelaxing effect in leukotriene D4-contracted small human lung small airways model assessed as remaining contraction at 1 uM after 6 hrs relative to control.
Assay [3] is filed under the species Homo sapiens. Put plainly: Bronchorelaxing effect in leukotriene D4-contracted small human lung small airways model assessed as remaining contraction at 1 uM after 1.5 hrs relative to control.
The species named for assay [4] is Homo sapiens. Put plainly: Bronchorelaxing effect in leukotriene D4-contracted small human lung small airways model assessed as remaining contraction at 1 uM after 3 hrs relative to control.
The species named for assay [5] is Homo sapiens. Put plainly: Bronchorelaxing effect in leukotriene D4-contracted small human lung small airways model assessed as remaining contraction at 1 uM after 4.5 hrs relative to control.

Structures are written as SMILES.

Regarding `CCCCCCCCNC(=S)N1CCc2c(Cl)c(O)c(O)c(Cl)c2C1`, the Activity in the assay listed under Homo sapiens [1] amounted to 69%. Turning to `Oc1c(O)c(Cl)c2c(c1Cl)CCN(C(=S)NCCc1cccnc1)C2`, in the assay listed under Homo sapiens [1], the Activity stood at 30%. Still for that read-out and setting: the result for `O=C(NCCc1ccc(Cl)cc1)C1CCc2cc(O)ccc2C1` (centres undefined) reads 78%; that for `Oc1c(O)c(Cl)c2c(c1Cl)CCN(C(=S)NCCc1ccccc1)C2`, 8%. Same read-out and setting: the result for `O=C(NCCc1ccc(Cl)cc1)N1CCc2cc(O)c(O)cc2C1` reads 69%. Same read-out and setting: in the case of `Oc1c(O)c(Cl)c2c(c1Cl)CCN(C(=S)NCCc1ccncc1)C2` it was 33%; in that of `CCCCCCCCNC(=S)N1CCCc2cc(O)c(O)cc2C1`, 69%. `Oc1c(O)c(Cl)c2c(c1Cl)CCN(C(=S)NCCc1ccccc1Cl)C2`: in the assay listed under Homo sapiens [1], the Activity was 10%. For `Oc1c(O)c(Cl)c2c(c1Cl)CCN(C(=S)NCCc1ccc(Cl)cc1)C2`, the Activity in the assay filed under Homo sapiens [2] was found to be 32%; in the assay filed under Homo sapiens [1] it was 14%; in the assay filed under Homo sapiens [3], 79%; in the assay filed under Homo sapiens [4], 57%; in the assay listed under Homo sapiens [5], 44%. Turning to `Oc1cc2c(cc1O)CN(C(=S)NCCc1ccccc1)CCC2`, in the assay filed under Homo sapiens [1], the Activity is 71%. Consider `Oc1c(O)c(Cl)c2c(c1Cl)CCN(C(=S)NCCc1ccccn1)C2`, for which, in the assay filed under Homo sapiens [1], the Activity came out at 26%.

For the molecule `Oc1cc2c(cc1O)CN(C(=S)NCc1ccc(Cl)cc1)CCC2`, the Activity in the assay filed under Homo sapiens [1] was 70%. As for `Oc1ccc(CCNC(=S)N2CCc3c(Cl)c(O)c(O)c(Cl)c3C2)cc1`, the Activity in the assay filed under Homo sapiens [1] turned out to be 22%. Regarding `O=C(CCCc1ccc(Cl)cc1)N1CCc2c(Cl)c(O)c(O)c(Cl)c2C1`, the Activity in the assay filed under Homo sapiens [2] turned out to be 45%; in the assay listed under Homo sapiens [1], 16%; in the assay filed under Homo sapiens [3], 80%; in the assay listed under Homo sapiens [4] it was 65%; in the assay filed under Homo sapiens [5], 55%. `O=C(NCCc1ccc(Cl)cc1)c1ccc2cc(O)ccc2c1`: the Activity in the assay listed under Homo sapiens [1] was 90%.

Regarding `O=C(NCCc1ccc(Cl)cc1)N1CCc2c(Cl)c(O)c(O)c(Cl)c2C1`, the Activity in the assay listed under Homo sapiens [2] was 71%; in the assay filed under Homo sapiens [1] it was 16%; in the assay listed under Homo sapiens [3], 91%; in the assay listed under Homo sapiens [4] it was 81%; in the assay listed under Homo sapiens [5] it was 78%. For `O=C(CCCc1ccc(Cl)cc1)N1CCc2cc(O)c(O)cc2C1`, the Activity in the assay filed under Homo sapiens [1] came to 47%.

As to `Oc1cc2c(cc1O)CN(C(=S)NCCc1ccc(F)cc1)CCC2`, the Activity in the assay filed under Homo sapiens [1] was 68%.

Turning to `Oc1c(O)c(Cl)c2c(c1Cl)CCN(C(=S)NCCc1ccc(F)cc1)C2`, the Activity in the assay listed under Homo sapiens [1] is 6%. `Oc1cc2c(cc1O)CN(C(=S)NCCc1ccc(Br)cc1)CCC2`: in the assay listed under Homo sapiens [1], the Activity worked out at 67%. Same read-out and setting: the result for `CC(C)(C)c1ccc(CCNC(=S)N2CCCc3cc(O)c(O)cc3C2)cc1` reads 80%. The same measure, in the same setting: the result for `Oc1c(O)c(Cl)c2c(c1Cl)CCN(C(=S)NCc1ccccc1)C2` reads 10%; that for `Oc1cc2c(cc1O)CN(C(=S)NCCc1cccc(Cl)c1)CCC2`, 76%. Still for that read-out and setting: in the case of `CC(C)(C)c1ccc(CCNC(=S)N2CCc3c(Cl)c(O)c(O)c(Cl)c3C2)cc1` it was 69%. For the molecule `O=C(CCCc1ccc(Cl)cc1)N1CCCc2cc(O)c(O)cc2C1`, the Activity in the assay listed under Homo sapiens [1] came to 54%. On the same count and under the same terms, the result for `Oc1c(O)c(Cl)c2c(c1Cl)CCN(C(=S)NCc1ccc(Cl)cc1)C2` reads 19%; that for `Oc1c(O)c(Cl)c2c(c1Cl)CCN(C(=S)NCCc1ccc(Br)cc1)C2`, 17%. Still for that read-out and setting: in the case of `O=C(NCCc1ccc(Cl)cc1)N1CCCc2cc(O)c(O)cc2C1` it was 73%; in that of `Oc1cc2c(cc1O)CN(C(=S)NCCCc1ccccc1)CCC2`, 84%. Same read-out and setting: the result for `Oc1cc2c(cc1O)CN(C(=S)NCCc1ccccc1Cl)CCC2` reads 56%.

With `Oc1c(O)c(Cl)c2c(c1Cl)CCN(C(=S)NCCc1cccc(Cl)c1)C2`, in the assay listed under Homo sapiens [1], the Activity turned out to be 27%. Still for that read-out and setting: the result for `Oc1c(O)c(Cl)c2c(c1Cl)CCN(C(=S)NCCCc1ccccc1)C2` reads 11%.

For the origin of these results see ChEMBL document CHEMBL1142273, “SAR studies of capsazepinoid bronchodilators 3: The thiourea part (coupling region) and the 2-(4-chlorophenyl)ethyl moiety (C-region)” (Bioorg Med Chem, 2008).
